Calb FLC: C. albicans growth modulation with fluconazole | C. albicans CaCi-2 (fluconazole-resistant clinical isolate) + fluconazole, Alamar Blue growth, 48 h | growth inhibition, % (test concentration not listed) | 0.57% of 300,000 active | AID 1979;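 active = growth inhibition above about 58% in most replicates, limit read from the data, passing the limit was not always enough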;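 note: all wells also contain fluconazole at 8 µg/ml as a sub-toxic cotreatment; 0% = median of DMSO wells and 100% = median of geldanamycin control wells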
procasp3 activ: activates human procaspase-3; P42574; recombinant procaspase-3 D3A, Ac-DEVD-pNA absorbance 405 nm; activation, % at 8.5 µM; AID 463141; 0.11% of 330,000 active;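 active = activation above the mean of all tested compounds plus 3 SD, cut at about 21% in these data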;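 note: 0% = DMSO alone and 100% = DMSO wells spiked with extra 5 µM PC-3 D3A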
Target sequence (P42574 whole entry D9A/D28A/D175A): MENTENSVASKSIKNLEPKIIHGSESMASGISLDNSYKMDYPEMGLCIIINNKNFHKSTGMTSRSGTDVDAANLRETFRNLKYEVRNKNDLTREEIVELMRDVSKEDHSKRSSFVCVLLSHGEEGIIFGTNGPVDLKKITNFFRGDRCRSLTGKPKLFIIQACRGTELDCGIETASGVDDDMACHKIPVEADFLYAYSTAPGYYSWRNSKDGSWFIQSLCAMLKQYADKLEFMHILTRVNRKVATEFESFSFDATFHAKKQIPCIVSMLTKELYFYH
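Compound: 8.5 µM single point, 0.8% DMSO / Material: Autoprocessing-dead procaspase-3 D3A mutant enzyme / Timing: 1 h preincubation plus 2 h reaction at 25 °C / Medium: Zinc-free HEPES/NaCl buffer with 0.01% Triton X-100 at pH 7.4 / Technique: 405 nm absorbance of p-nitroaniline, reads at 0 and 120 min / Repeats: one well per compound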
Neddylation inh: cullin neddylation inhibition; 0.58% of 360,000 active; P61081+Q13564; AID 651699; TR-FRET cullin neddylation, biochemical; inhibition, % at 25 µM; in the data active = inhibition above about 36%
procasp7 counter: counter-screen: procaspase-7 (human) activation; P55210; recombinant procaspase-7, Ac-DEVD-pNA absorbance 405 nm; D23A/D198A/D206A triple mutant, cannot self-cleave; scale: DMSO 0, 5 µM enzyme 100; activation, % at 8.5 µM; 0.093% of 330,000 active; AID 463210;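 active = percent activation above the screen-wide mean plus 3 SD, cut at about 25% in these data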
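signal = Epi-absorbance of released pNA at 405 nm, two timepoints | assay system = Uncleavable procaspase-7 mutant enzyme | reagent = Ac-DEVD-pNA substrate, 400 µM as added | times = 1 h enzyme–compound preincubation and 2 h substrate reaction, both 25 °C | benchmarks = low DMSO alone, high DMSO plus 5 µM PC-7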
GAA850 FXN act: frataxin GAA850 promoter activation | HEK293 lucGAA850 FXN promoter luciferase reporter, 24 h; percent of 10 µM SAHA response | activation, % at 6 µM | 0.56% of 360,000 active | AID 540364;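 active = activation above the average of all compounds screened plus 3 SD, cutoff fixed separately per campaign, cut at about 7.5% in these data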;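 note: 0% = DMSO wells and 100% = 10 µM SAHA wells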
HIF act: HIF pathway transcriptional activation; U2OS HRE-luciferase reporter, luminescence; normalized: DMSO 0%, desferrioxamine 100%; activation, % at 7.5 µM (by protocol); 0.32% of 300,000 active; AID 1910;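 active = mean activation of at least 10% of the iron chelator positive control signal, with at least half of replicates also reaching 10%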
The depositor's hits bear a star; . = no result given; ! = not confirmed by another sample. An excerpt weighted towards active compounds, which were near 1.9% of everything screened.

SMILES	Calb FLC	procasp3 activ	Neddylation inh	procasp7 counter	GAA850 FXN act	HIF act
O=C1CN(C(=O)COc2ccccc2Cl)c2ccccc2N1	.	4	-20	1	-1	.
Cc1ccc(C(C)C)c(OCc2ccc(C(=O)N/N=C/c3ccc(C(=O)O)cc3)cc2)c1	2	-8	-3	1	-9	-3
CCN1C(=O)c2cccc3c(S(=O)(=O)NCc4ccccc4)ccc1c23	.	-1	57*	0	1	.
CCCCN(CC)Cc1c(O)ccc2c(-c3ccccc3)cc(=O)oc12	-5	7	43*	-6	1	0
COc1ccc2oc(C(=O)OCC(=O)Nc3ccc(OC)c(S(N)(=O)=O)c3)c(C)c2c1	8	4	53*	1	-1	0
O=c1[nH]c(Nc2ccc3c(c2)OCCO3)nnc1Cc1ccccc1	120*	-8	0	2	-3	0
O=C(c1ccc(C(F)(F)F)cc1)N1CCN(c2ccc(N3CCOCC3)nn2)CC1	0	7	59*	5	-1	0
CCN(CC)c1ccc(/C=C/c2ccc3ccc(OC)cc3[n+]2CC)cc1	105*	-23	-11	-16	-8	3
CCc1ccc(N2CC(C(=O)OCC(=O)N(CC)c3c(N)n(Cc4ccccc4)c(=O)[nH]c3=O)CC2=O)cc1 (stereo not drawn)	.	.	-6	.	0	.
S=c1[nH]c2cc(Cl)c3cccnc3c2o1	79*	-8	8	-18	0	-17
CCOC(=O)c1sc(=NC(=O)c2ccco2)n(C)c1C	106*	-5	-7	8	5	.
CC1CCC(C(C)C)C(OC(=O)Cn2c(-c3ccc(Br)cc3)[n+](C)c3ccccc32)C1 (stereo not drawn)	108*	-1	-5	8	0	0
C=CCn1c(-c2csc(-c3ccc(Cl)cc3)n2)n[nH]c1=S	8	-10	3	-4	2	1
COc1ccc(-c2cc(C(=O)OCC(=O)NC3CC3)c3ccccc3n2)cc1	.	44*	56*	26*	0	.
CCOC(=O)[C@]12CCC=C1N(Cc1ccc(Cl)cc1Cl)C(=O)[C@H](CC(=O)NCCc1ccccc1OC)C2	.	.	-4	.	.	.
CSc1cc(-c2ccccc2)n(Cc2c(Cl)cccc2Cl)c(=O)c1C#N	-6	-3	-50	4	1	0
CC(C)COc1cccc(C(=O)NNC(=O)C2COc3ccccc3O2)c1 (stereo not drawn)	-10	-7	4	6	1	26*
COC(=O)[C@]1(Cc2ccccc2)N[C@H](CN(C)C(=O)Nc2ccc(OC)cc2)[C@@H]2C(=O)N(Cc3ccccc3)C(=O)[C@@H]21	.	5	2	2	-2	.
Cc1c(Cl)cnc(NC(=O)CSc2nncs2)c1Cl	112*	2	2	-2	4	1
CC(Oc1cc2oc(=O)c3c(c2cc1Cl)CCC3)C(=O)NCc1ccccn1 (stereo not drawn)	2	1	4	3	-1	0
CC(C)c1ccc(-c2c(C#N)c(N)nc3c2CCCCC3)cc1	6	8	-18	2	-2	268*
CCCCn1c(N)c(N(CCOC)C(=O)C2CC(=O)N(Cc3ccco3)C2)c(=O)[nH]c1=O (stereo not drawn)	.	12	-26	13	1	.
CC(C)(C)NC(=O)C1(N2C(=O)c3ccccc3C2=O)CCCC1	.	.	3	.	2	.
CC[C@@H](C)[C@H](CNC)NC[C@@H](Cc1cccc2ccccc12)NCCc1cccc(C(F)(F)F)c1	112*	0	-26	-10	1	0
Cc1nn(-c2ccccc2)c(C)c1C(=O)Nc1nnc(-c2ccco2)o1	84*	1	7	10	1	0
COc1ccc(-n2cc(CNCc3cnc4ccccn34)c(-c3cccc(F)c3)n2)cc1	-3	2	42*	3	2	1
CC(=O)Nc1cncc(-c2cccc(C(=O)N3CCOCC3)c2)n1	.	.	6	.	1	.
COc1ccc(-c2cc(C(=O)N3CCCCC3)c3ccccc3n2)cc1OC	8	-1	54*	-8	2	0
CCC(=O)C1CCCN(C(=O)c2cccc(OC3CCN(S(C)(=O)=O)CC3)c2)C1 (stereo not drawn)	-9	-3	9	3	3	0
